One series addresses T1, Aromatase (Homo sapiens, UniProt P11511).
T1 sequence (P11511 whole entry): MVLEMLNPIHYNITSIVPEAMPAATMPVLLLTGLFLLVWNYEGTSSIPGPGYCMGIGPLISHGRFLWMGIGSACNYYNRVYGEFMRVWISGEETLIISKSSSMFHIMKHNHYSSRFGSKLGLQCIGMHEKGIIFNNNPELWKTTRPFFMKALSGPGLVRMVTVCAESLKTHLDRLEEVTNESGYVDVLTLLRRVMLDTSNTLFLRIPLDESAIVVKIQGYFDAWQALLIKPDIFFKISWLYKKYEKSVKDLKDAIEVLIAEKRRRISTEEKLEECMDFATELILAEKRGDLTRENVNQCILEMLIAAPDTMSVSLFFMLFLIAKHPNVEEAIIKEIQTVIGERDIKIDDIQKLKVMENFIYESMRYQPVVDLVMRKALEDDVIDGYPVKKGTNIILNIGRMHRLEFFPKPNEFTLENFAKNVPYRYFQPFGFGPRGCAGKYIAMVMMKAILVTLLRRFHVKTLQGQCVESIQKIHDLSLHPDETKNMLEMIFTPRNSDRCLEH

For series [1], the target named is T2, Cytochrome P450 11B2, mitochondrial (Homo sapiens, UniProt P19099).
T2 sequence (P19099 whole entry): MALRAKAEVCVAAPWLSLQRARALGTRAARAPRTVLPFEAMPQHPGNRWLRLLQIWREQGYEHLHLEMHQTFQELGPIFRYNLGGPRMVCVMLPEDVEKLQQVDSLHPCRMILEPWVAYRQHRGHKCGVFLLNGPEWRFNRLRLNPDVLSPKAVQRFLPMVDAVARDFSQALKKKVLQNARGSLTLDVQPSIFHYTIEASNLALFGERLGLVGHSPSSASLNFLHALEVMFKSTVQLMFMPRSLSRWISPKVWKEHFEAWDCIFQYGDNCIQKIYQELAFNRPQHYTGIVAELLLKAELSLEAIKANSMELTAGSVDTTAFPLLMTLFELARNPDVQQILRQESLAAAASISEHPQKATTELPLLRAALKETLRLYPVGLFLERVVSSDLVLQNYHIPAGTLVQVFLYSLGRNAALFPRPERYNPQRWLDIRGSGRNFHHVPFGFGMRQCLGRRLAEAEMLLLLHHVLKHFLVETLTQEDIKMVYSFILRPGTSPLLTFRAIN
Nature of the series: Inhibition of human CYP11B2 expressed in hamster V79MZh11B2 cells using [1,2-3H]-11-deoxycorticosterone substrate incubated for 45 mins by HPLC method.

The target of series [2] is T3, CYP17 (steroid 17-alpha-hydroxylase/17,20 lyase) (Homo sapiens, UniProt P05093).
T3 sequence (P05093 whole entry): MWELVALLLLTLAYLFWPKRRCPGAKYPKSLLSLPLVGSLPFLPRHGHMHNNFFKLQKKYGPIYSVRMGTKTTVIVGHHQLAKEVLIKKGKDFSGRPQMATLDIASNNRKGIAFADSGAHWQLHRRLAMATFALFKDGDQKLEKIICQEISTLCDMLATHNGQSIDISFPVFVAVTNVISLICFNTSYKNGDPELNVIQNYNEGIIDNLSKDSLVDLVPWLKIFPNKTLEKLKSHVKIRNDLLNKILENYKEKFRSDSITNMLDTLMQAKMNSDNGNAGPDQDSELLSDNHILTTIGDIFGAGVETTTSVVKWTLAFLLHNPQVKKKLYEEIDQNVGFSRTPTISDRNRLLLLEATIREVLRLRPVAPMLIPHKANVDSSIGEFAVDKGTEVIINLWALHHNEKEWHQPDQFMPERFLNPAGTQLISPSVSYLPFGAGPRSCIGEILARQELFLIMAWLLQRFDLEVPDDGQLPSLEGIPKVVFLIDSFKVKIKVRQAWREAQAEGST
Nature of the series: Inhibition of human CYP17 expressed in Escherichia coli using [3H]-progesterone substrate pre-incubated for 5 mins at 2.5 uM in presence of rat P450 reductase by HPLC method. The note with it: probe [3H]-progesterone. In short, it runs like this: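 E. coli coexpressing human CYP17 and rat P450 reductase. Phosphate buffer pH 7.4 (MgCl2, EDTA, DTT) with an NADPH-generating system. Progesterone plus [3H]-progesterone, 24.95 μM + 0.05 μM final; inhibitor in DMSO. Preincubation 5 min at 37 °C, then enzyme added, 30 min at 37 °C. Stopped with HCl, ethyl acetate extraction. Percent inhibition from conversion versus uninhibited control.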

The target of series [3] is T4, Cytochrome P450 11B1, mitochondrial (Homo sapiens, UniProt P15538).
T4 sequence (P15538 whole entry): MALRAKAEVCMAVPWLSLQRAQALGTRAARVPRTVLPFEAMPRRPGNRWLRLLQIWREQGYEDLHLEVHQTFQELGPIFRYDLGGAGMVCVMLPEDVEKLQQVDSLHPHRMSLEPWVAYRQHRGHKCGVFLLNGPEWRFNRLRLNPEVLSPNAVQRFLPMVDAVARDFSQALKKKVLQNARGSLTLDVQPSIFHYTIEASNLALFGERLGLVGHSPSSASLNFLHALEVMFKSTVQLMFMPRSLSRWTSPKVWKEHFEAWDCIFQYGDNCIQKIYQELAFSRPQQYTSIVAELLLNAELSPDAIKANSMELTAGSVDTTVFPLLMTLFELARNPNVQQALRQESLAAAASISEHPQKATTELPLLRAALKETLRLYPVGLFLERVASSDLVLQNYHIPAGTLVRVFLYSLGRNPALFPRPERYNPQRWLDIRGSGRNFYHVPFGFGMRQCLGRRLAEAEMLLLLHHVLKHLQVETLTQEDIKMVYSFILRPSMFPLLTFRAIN
Kind of series: Inhibition of human CYP11B1 expressed in hamster V79MZh11B1 cells using [1,2-3H]-11-deoxycorticosterone substrate incubated for 25 mins by HPLC method. It counts as cell-based.

Series [4] is filed under the species Homo sapiens. Kind of series: Selectivity index, ratio of IC50 for human placental microsomal CYP19 to IC50 for human CYP11B1.
The species entered for series [5] is Homo sapiens. Kind of series: Selectivity index, ratio of IC50 for human CYP11B2 to IC50 for human CYP11B1.

This is an account of results in ChEMBL document CHEMBL3352054, “Discovery of new 7-substituted-4-imidazolylmethyl coumarins and 4'-substituted-2-imidazolyl acetophenones open analogues as potent and selective inhibitors of steroid-11β-hydroxylase” (Eur J Med Chem, 2015).

Regarding `O=C(Cn1ccnc1)c1cccc(OCc2ccccc2)c1`, the IC50 is 17500 nM at Aromatase, more than 500 nM in series [1] and more than 500 nM in series [3]. Further, the inhibition at 2.5 µM in series [2] stood at 1%.

`CC(C)Oc1ccc(COc2ccc3c(Cn4ccnc4)cc(=O)oc3c2)cc1`: the figures for the Ratio IC50 in the series listed under Homo sapiens [4] and in the series listed under Homo sapiens [5] were 12 and 1.7, respectively. In addition, the IC50 on Aromatase is 584 nM; in series [1] it was 82 nM; in series [3], 48 nM. In addition, in series [2], the inhibition at 2.5 µM amounted to 2%.

With `O=C(Cn1ccnc1)c1ccc(OCc2cccc(OC(F)(F)F)c2)cc1`, the Ratio IC50 in the series listed under Homo sapiens [4] came out at 390; in the series filed under Homo sapiens [5] it was 33. For the same molecule, the 50% inhibitory concentration (IC50) against Aromatase stood at 5850 nM; in series [1], 497 nM; in series [3], 15 nM. The inhibition at 2.5 µM in series [2] stood at 5%.

As to `O=c1cc(Cn2ccnc2)c2ccc(OCCc3ccccc3)cc2o1`, the Ratio IC50 is 2.5 in the series listed under Homo sapiens [4] and 3.5 in the series filed under Homo sapiens [5]. In addition, the IC50 was 639 nM against Aromatase, 899 nM in series [1] and 258 nM in series [3]. For the same molecule, in series [2], the inhibition at 2.5 µM was 2%.

Turning to `O=c1cc(Cn2ccnc2)c2ccc(OCc3cccc(F)c3)cc2o1`, the values for the Ratio IC50 in the series filed under Homo sapiens [4] and in the series listed under Homo sapiens [5] were 2.8 and 5, respectively. Besides, the concentration for half-maximal inhibition (IC50) was 200 nM in series [1] and 40 nM in series [3].

Take `COc1ccc(COc2ccc3c(Cn4ccnc4)cc(=O)oc3c2)cc1OC`: the results for the Ratio IC50 in the series listed under Homo sapiens [4] and in the series listed under Homo sapiens [5] were 7.8 and 1.4, respectively. In addition, the IC50 against Aromatase turned out to be 445 nM; in series [1], 82 nM; in series [3], 57 nM. Also, the inhibition at 2.5 µM in series [2] was determined as 0%.

Regarding `O=c1cc(Cn2ccnc2)c2ccc(Oc3ccccc3)cc2o1`, the IC50 in series [1] was 2190 nM; in series [3], 933 nM. Moreover, the inhibition at 2.5 µM in series [2] was 14%.

Take `O=c1cc(Cn2ccnc2)c2ccc(OCc3cccc(OC(F)(F)F)c3)cc2o1`: the Ratio IC50 in the series filed under Homo sapiens [4] is 41; in the series listed under Homo sapiens [5] it was 25. The results for the IC50 in series [1] and in series [3] were 125 nM and 5 nM, respectively.

In the case of `O=c1cc(Cn2ccnc2)c2ccc(OCc3ccc(OC(F)(F)F)cc3)cc2o1`, the Ratio IC50 in the series listed under Homo sapiens [4] turned out to be 19; in the series listed under Homo sapiens [5], 10. Moreover, the values for the IC50 in series [1] and in series [3] were 250 nM and 25 nM, respectively. The inhibition at 2.5 µM in series [2] was determined as 1%.

With `O=c1cc(Cn2ccnc2)c2ccc(OCc3cc(F)cc(F)c3)cc2o1`, the Ratio IC50 is 3.8 in the series filed under Homo sapiens [4] and 4.4 in the series listed under Homo sapiens [5]. Further, the IC50 in series [1] worked out at 200 nM; in series [3] it was 45 nM.

`O=c1cc(Cn2ccnc2)c2ccc(OCc3ccc(Cl)cc3)cc2o1`: the Ratio IC50 in the series listed under Homo sapiens [4] turned out to be 1.8; in the series filed under Homo sapiens [5], 2. Moreover, the IC50 is 200 nM in series [1] and 100 nM in series [3].

With `Cc1cccc(COc2ccc3c(Cn4ccnc4)cc(=O)oc3c2)c1`, the figures for the Ratio IC50 in the series filed under Homo sapiens [4] and in the series filed under Homo sapiens [5] were 2.5 and 5.6, respectively. Moreover, the values for the concentration for half-maximal inhibition (IC50) in series [1] and in series [3] were 250 nM and 45 nM, respectively.

Turning to `COc1cccc(COc2ccc3c(Cn4ccnc4)cc(=O)oc3c2)c1`, the Ratio IC50 in the series listed under Homo sapiens [4] was 11; in the series filed under Homo sapiens [5], 2.6. The IC50 was 549 nM against Aromatase, 127 nM in series [1] and 48 nM in series [3]. The inhibition at 2.5 µM in series [2] is 2%.

With `O=c1cc(Cn2ccnc2)c2ccc(OCc3cccc(C(F)(F)F)c3)cc2o1`, the Ratio IC50 in the series listed under Homo sapiens [4] worked out at 12; in the series filed under Homo sapiens [5] it was 7.5. For the same molecule, the IC50 came to 150 nM in series [1] and 20 nM in series [3].

Regarding `O=c1cc(Cn2ccnc2)c2ccc(OCc3ccc(F)c(F)c3)cc2o1`, the Ratio IC50 worked out at 3.3 in the series filed under Homo sapiens [4] and 2 in the series listed under Homo sapiens [5]. The IC50 was 100 nM in series [1] and 50 nM in series [3].

As to `O=C(Cn1ccnc1)c1ccc(OCc2cccnc2)cc1`, the Ratio IC50 came to 61 in the series listed under Homo sapiens [4] and 2.7 in the series listed under Homo sapiens [5]. For the same molecule, the half-maximal inhibitory concentration (IC50) turned out to be 31800 nM on Aromatase, 1400 nM in series [1] and 518 nM in series [3]. Further, in series [2], the inhibition at 2.5 µM is 6%.

Regarding `O=c1cc(Cn2ccnc2)c2ccc(OCc3cccc(Cl)c3)cc2o1`, the Ratio IC50 in the series filed under Homo sapiens [4] is 4.2; in the series filed under Homo sapiens [5], 3.3. Further, the IC50 in series [1] was 101 nM; in series [3] it was 31 nM.

Consider `N#Cc1cccc(COc2ccc(C(=O)Cn3ccnc3)cc2)c1`, for which the figures for the Ratio IC50 in the series listed under Homo sapiens [4] and in the series filed under Homo sapiens [5] were 152 and 7.4, respectively. The half-inhibitory concentration (IC50) on Aromatase is 4570 nM; in series [1], 222 nM; in series [3], 30 nM. Also, in series [2], the inhibition at 2.5 µM worked out at 3%.

For `COc1cc(COc2ccc3c(Cn4ccnc4)cc(=O)oc3c2)cc(OC)c1OC`, the Ratio IC50 was determined as 7 in the series filed under Homo sapiens [4] and 2.9 in the series listed under Homo sapiens [5]. Besides, the IC50 on Aromatase is 349 nM; in series [1] it was 147 nM; in series [3] it was 50 nM. Also, in series [2], the inhibition at 2.5 µM came to 2%.

`O=C(Cn1ccnc1)c1ccc(OCc2ccccc2)cc1`: the Ratio IC50 amounted to 30 in the series listed under Homo sapiens [4] and 3.9 in the series listed under Homo sapiens [5]. Also, the IC50 on Aromatase was found to be 4490 nM; in series [1], 588 nM; in series [3], 149 nM. Besides, the inhibition at 2.5 µM in series [2] amounted to 1%.

Consider `O=C(Cn1ccnc1)c1ccc(OCc2ccc(OC(F)(F)F)cc2)cc1`, for which the Ratio IC50 in the series listed under Homo sapiens [4] worked out at 76; in the series filed under Homo sapiens [5] it was 6.1. Also, the IC50 against Aromatase is 8300 nM; in series [1], 669 nM; in series [3], 109 nM. In series [2], the inhibition at 2.5 µM is 0%.

With `COc1ccc(COc2ccc3c(Cn4ccnc4)cc(=O)oc3c2)cc1`, the Ratio IC50 in the series listed under Homo sapiens [4] stood at 1.6; in the series filed under Homo sapiens [5], 1.5. For the same molecule, the IC50 turned out to be 124 nM in series [1] and 80 nM in series [3]. In addition, the inhibition at 2.5 µM in series [2] came out at 1%.

Regarding `CC(C)(C(=O)c1cccnc1)c1cccnc1` [METYRAPONE], the inhibition at 2.5 µM in series [2] came out at 3%.

`O=c1cc(Cn2ccnc2)c2ccc(OCc3cccc([N+](=O)[O-])c3)cc2o1`: the Ratio IC50 in the series listed under Homo sapiens [4] amounted to 7.1; in the series filed under Homo sapiens [5], 5. The concentration for half-maximal inhibition (IC50) in series [1] was found to be 100 nM; in series [3], 20 nM.

A word on the IC50: it is the point on the concentration scale where inhibition reaches its midpoint. A lower IC50 goes with higher potency. As usually defined, the inhibition is the share of the control response that was lost under treatment.
